The source made the active and inactive calls.
Columns and labels:
Mus musculus [1] = experiment: Anticonvulsant activity in mouse assessed as protection against maximal electroshock-induced seizures at 100 mg/kg, ip; format: functional, organism-based
Method in brief: (§1)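 Mice dosed ip; maximal seizures induced by auricular electroshock (25 mA, 500 V, 50 Hz, 0.2 s). Endpoint: hind-limb tonic extension; animals without it scored protected. Read-out is number protected over number tested.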

Mus musculus [2] = experiment: Toxicity in mouse at 30 mg/kg, ip measured during maximal electroshock seizure test; format: organism-based; conditions: in vivo
Mus musculus [3] = experiment: Toxicity in mouse at 100 mg/kg, ip measured during maximal electroshock seizure test; format: organism-based; conditions: in vivo
Mus musculus [4] = experiment: Anticonvulsant activity in mouse assessed as protection against maximal electroshock-induced seizures at 30 mg/kg, ip; format: functional, organism-based; method in brief: as §1
Mus musculus [5] = experiment: Neurotoxicity in mouse assessed as motor impairment at 100 mg/kg, ip measured for one min by rotarod test; format: toxicity, organism-based; conditions: in vivo, 1 min
Method in brief: (§2)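 Mice trained on an accelerating rotarod, then tested at least 24 h later after ip pretreatment, on a rod turning at 10 rpm. Neurotoxicity was scored as failure to stay on the rod for one minute. Read-out is mice impaired over mice tested.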

Mus musculus [6] = experiment: Neurotoxicity in mouse assessed as motor impairment at 30 mg/kg, ip measured for one min by rotarod test; format: toxicity, organism-based; conditions: in vivo, 1 min; method in brief: as §2
[7] = Protection index, ratio of TD50 for neurotoxicity in ip dosed mouse by rotarod test to ED50 for anticonvulsant activity in mouse by maximal electroshock seizure test; format: toxicity, organism-based; conditions: in vivo, read-out: Ratio TD50/ED50
Mus musculus [8] = experiment: Anticonvulsant activity in ip dosed mouse assessed as protection against maximal electroshock-induced seizures; format: functional
Method in brief: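 Mice were dosed ip. Maximal seizures were induced by auricular electrodes (25 mA, 500 V, 50 Hz, 0.2 s). Absence of hind-limb tonic extension counted as protection. […] Motor impairment was scored on a 10 rpm rotarod, giving TD50 the same way.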

[9] = Neurotoxicity in ip dosed mouse assessed as motor impairment measured for one min by rotarod test; format: toxicity, organism-based; conditions: in vivo; method in brief: as §2
HepG2 [10] = experiment: Cytotoxicity against human HepG2 cells assessed as effect on cell viability at 10 to 250 uM after 24 hrs by MTT assay; format: cell-based; conditions: hepg2, 24 h
Method in brief: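 HepG2 cells grown in MEM with 10% FBS (37 °C, 5% CO2) and seeded at 1 × 10^4. After overnight culture, exposed to 10–250 μM for 24 h. MTT for 3 h, formazan dissolved, OD 570 nm. Viability is % of control ± SEM from three independent experiments.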

Mus musculus [11] = experiment: Analgesic activity in mouse assessed as decrease in time of paw licking during phase 1 at 21 mg/kg, ip measured for 5 mins by formalin test relative to control; format: functional; set-up: scale not given: the % may be the effect or the level left
Method in brief: (§3)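 Formalin test in mice: 20 μL of 5% formalin injected intraplantarly into the right hind paw. Each mouse was observed alone in a glass beaker for 30 min. Time (s) spent licking or biting the injected paw was recorded at 0–5 min (acute phase) and 15–30 min (inflammatory phase).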

Mus musculus [12] = experiment: Anticonvulsant activity in mouse assessed as protection against subcutaneous pentylenetetrazole-induced seizures at 100 mg/kg, ip measured for 30 mins post pentylenetetrazole challenge at 0.5 hrs after compound dosing relative to control; format: functional
Mus musculus [13] = experiment: Anticonvulsant activity in mouse assessed as increase in electroconvulsive threshold at 10 mg/kg, ip by maximal electroshock seizure threshold test relative to control; format: functional
Mus musculus [14] = experiment: Anticonvulsant activity in mouse assessed as current strength required to induce tonic hind-limb extension in 50% of the animals at 10 mg/kg, ip by maximal electroshock seizure threshold test (reference value: 6.05 to 8.13 mA); format: functional
Mus musculus [15] = experiment: Neurotoxicity in mouse assessed as motor impairment by measuring loss of coordination at 21 mg/kg, ip measured for 60 secs by chimney test relative to control; format: toxicity, organism-based; conditions: in vivo, 1 min
Method in brief: (§4)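 Mice dosed ip; trained, selected animals placed in a horizontal tube 25 cm long and 2.5 cm in diameter, then tube reversed so mice must climb out backward. Read-outs: escape time (s) ± SEM and % animals losing coordination versus control. Unpaired t test.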

Mus musculus [16] = experiment: Anticonvulsant activity in mouse assessed as protection against subcutaneous pentylenetetrazole-induced seizures by measuring latency time of tonic seizures at 100 mg/kg, ip measured for 30 mins post pentylenetetrazole challenge at 0.5 hrs after compound dosing (reference value: 562.8 to 614.9 secs); format: functional
HepG2 [17] = experiment: Cytotoxicity against human HepG2 cells assessed as effect on cell viability at 10 to 250 uM after 24 hrs by neutral red assay; format: cell-based; conditions: hepg2, 24 h
Method in brief: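 HepG2 cells seeded at 5 × 10^4 per well, then after 24 h given medium with 10–250 μM for 24 h. Viability by neutral red staining, OD 570 nm. Results are % of control ± SEM, three independent experiments.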

Mus musculus [18] = experiment: Analgesic activity in mouse assessed as decrease in time of paw licking during phase 2 at 21 mg/kg, ip measured for 15 to 30 mins by formalin test relative to control; format: functional; set-up: scale not given: the % may be the effect or the level left; method in brief: as §3
[19] = Cytotoxicity against mouse CRL-2541 cells assessed as effect on cell viability at 10 to 250 uM after 24 hrs by MTT assay; format: cell-based
Mus musculus [20] = experiment: Neurotoxicity in mouse assessed as motor impairment by measuring time of escaping from chimney at 21 mg/kg, ip measured for 60 secs (reference value: 8.87 +/- 1.79 secs); format: toxicity, organism-based; conditions: in vivo, 1 min; method in brief: as §4
Mus musculus [21] = experiment: Toxicity in mouse assessed as effect on spontaneous activity at 21 mg/kg, ip measured for 30 mins by photoresistor actometer relative to control; format: organism-based; conditions: in vivo, 0.5 h
Method in brief: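 Mice dosed ip; locomotor activity by photoresistor actometers counting light-beam interruptions. Each mouse was habituated 30 min in a cage, then crossings were counted over a 30 min session. Data are mean ± SEM and % change vs control; unpaired t test.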

Mus musculus [22] = experiment: Toxicity in mouse at 25 mg/kg, ip measured during maximal electroshock seizure test; format: organism-based; conditions: in vivo

| SMILES | Activity (Mus musculus [1]) | Activity (Mus musculus [2]) | Activity (Mus musculus [3]) | Activity (Mus musculus [5]) | also measured |
| --- | --- | --- | --- | --- | --- |
| Cc1ccc(Cl)c(OCCCCNC(C)CO)c1 (racemic) | Active | Non-Toxic | Non-Toxic | Toxic | Activity (Mus musculus [4]): inactive; Activity (Mus musculus [6]): Non-Toxic |
| CC[C@H](CO)NCCCCOc1cc(C)ccc1Cl | Active | Non-Toxic | Non-Toxic | Toxic | Activity (Mus musculus [6]): Non-Toxic |
| Cc1cccc(Cl)c1OCCCCN[C@H]1CC[C@H](O)CC1 | Active | – | Non-Toxic | – | selectivity ratio [7]: 1.22; ED50 (Mus musculus [8]): 41.1 mg/kg; TD50 at 1 min [9]: 50 mg/kg |
| CC[C@@H](CO)NCCOc1c(C)cccc1C | – | – | – | – | selectivity ratio [7]: 4.55 |
| Cc1ccc(Cl)c(OCCN2CCC(O)CC2)c1 | Active | – | Non-Toxic | Toxic | – |
| Cc1cccc(Cl)c1OCCCCN[C@H]1CCCC[C@@H]1O.Cl (racemic) | – | – | Toxic | Toxic | – |
| Cc1cc(C)c(OCCCN2CCC(O)CC2)c(C)c1 | Active | – | Non-Toxic | – | Activity (HepG2 [10]): Non-Toxic; Activity (Mus musculus [11]): 27.01%; Activity (Mus musculus [12]): inactive; Activity (Mus musculus [13]): 12.55%; Activity (Mus musculus [14]): 9.15 mA; Activity (Mus musculus [15]): 0%; Time (Mus musculus [16]): 275.4 s; Activity (HepG2 [17]): Non-Toxic; Activity (Mus musculus [18]): 4.87%; Activity [19]: Non-Toxic; Time (Mus musculus [20]): 6.5 s; Activity (Mus musculus [21]): 19.76% |
| CC[C@@H](CO)NCCCCOc1cc(C)ccc1Cl | Active | Non-Toxic | Non-Toxic | Toxic | Activity (Mus musculus [4]): inactive |
| Cc1ccc(Cl)c(OCCOCCN2CCC(O)CC2)c1 | Active | – | Non-Toxic | – | Activity (Mus musculus [4]): inactive; Activity (Mus musculus [6]): Non-Toxic |
| Cc1cccc(C)c1OCCCCNCC(C)O (racemic) | Active | Non-Toxic | Non-Toxic | – | selectivity ratio [7]: 1.6; ED50 (Mus musculus [8]): 27.1 mg/kg; Activity (Mus musculus [22]): Non-Toxic; TD50 at 1 min [9]: 43.3 mg/kg |
| Cc1ccc(Cl)c(OCCN[C@H]2CC[C@H](O)CC2)c1 | – | – | – | Toxic | – |
